Assay results taken from ChEMBL document CHEMBL1138317, “Antibacterial oxazolidinones possessing a novel C-5 side chain. (5R)-trans-3-[3-Fluoro-4- (1-oxotetrahydrothiopyran-4-yl)phenyl]-2- oxooxazolidine-5-carboxylic acid amide (PF-00422602), a new lead compound” (J Med Chem, 2007).
Converted amounts (≈) assume the structure as drawn. The source made the active and inactive calls. No cut-off for these calls is given here.

Legend:
[1] = system: Streptococcus pneumoniae; experiment: Antibacterial activity against levofloxacin-penicillin-resistant Streptococcus pneumoniae SV1 SP3 by microbroth technology; format: functional
Summary of the method: (§1)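 Drug-resistant panel strains (levofloxacin/oxacillin-resistant S. aureus, levofloxacin/penicillin-resistant S. pneumoniae, vancomycin-resistant E. faecalis and E. faecium). Broth microdilution MIC in µg/mL; value reported as MIC90 across the strains of each resistant group.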

[2] = molecular target: T1, Amine oxidase [flavin-containing] A (Homo sapiens, UniProt P21397); experiment: Inhibition of human recombinant MAOA
T1 sequence (P21397 whole entry): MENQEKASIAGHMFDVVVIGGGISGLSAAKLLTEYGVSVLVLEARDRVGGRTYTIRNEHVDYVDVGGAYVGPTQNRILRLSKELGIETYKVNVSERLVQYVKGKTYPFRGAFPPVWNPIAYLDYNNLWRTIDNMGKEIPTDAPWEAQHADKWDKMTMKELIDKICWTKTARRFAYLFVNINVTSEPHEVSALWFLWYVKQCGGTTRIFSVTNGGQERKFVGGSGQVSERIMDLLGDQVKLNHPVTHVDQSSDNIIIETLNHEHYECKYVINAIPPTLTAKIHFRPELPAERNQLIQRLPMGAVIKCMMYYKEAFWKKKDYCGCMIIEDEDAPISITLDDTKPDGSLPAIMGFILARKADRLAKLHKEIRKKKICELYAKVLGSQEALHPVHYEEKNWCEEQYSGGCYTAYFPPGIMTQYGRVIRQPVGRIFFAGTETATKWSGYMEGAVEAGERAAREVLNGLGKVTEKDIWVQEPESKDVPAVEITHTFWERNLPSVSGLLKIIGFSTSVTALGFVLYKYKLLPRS

[3] = system: Staphylococcus aureus; experiment: Antibacterial activity against levofloxacin-oxacillin-resistant Staphylococcus aureus UC76 SA1 by micro-broth technology; format: functional; summary of the method: as §1
[4] = system: Haemophilus influenzae; experiment: Antibacterial activity against Haemophilus influenzae by micro-broth technology; format: functional
Summary of the method: (§2)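 MIC determined by broth microdilution, reported in µg/mL.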

[5] = system: Escherichia coli; experiment: Inhibition of protein synthesis in Escherichia coli by cell-free transcription-translation assay; format: functional
Summary of the method: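 E. coli cell-free coupled transcription/translation run in microtiter format with a luciferase reporter; luminescence was the read-out for protein synthesis.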

[6] = system: Enterococcus faecium; experiment: Antibacterial activity against vancomycin-resistant Enterococcus faecium by micro-broth technology; format: functional; summary of the method: as §1
[7] = system: Moraxella catarrhalis; experiment: Antibacterial activity against Moraxella catarrhalis by microbroth technology; format: functional; summary of the method: as §2
[8] = system: Enterococcus faecalis; experiment: Antibacterial activity against vancomycin-resistant Enterococcus faecalis MGH2 EF1 by microbroth technology; format: functional; summary of the method: as §1
[9] = molecular target: T2, Cytochrome P450 1A2 (Homo sapiens, UniProt P05177); experiment: Inhibition of human liver microsome CYP1A2; format: ADME, microsomes
T2 sequence (P05177 whole entry): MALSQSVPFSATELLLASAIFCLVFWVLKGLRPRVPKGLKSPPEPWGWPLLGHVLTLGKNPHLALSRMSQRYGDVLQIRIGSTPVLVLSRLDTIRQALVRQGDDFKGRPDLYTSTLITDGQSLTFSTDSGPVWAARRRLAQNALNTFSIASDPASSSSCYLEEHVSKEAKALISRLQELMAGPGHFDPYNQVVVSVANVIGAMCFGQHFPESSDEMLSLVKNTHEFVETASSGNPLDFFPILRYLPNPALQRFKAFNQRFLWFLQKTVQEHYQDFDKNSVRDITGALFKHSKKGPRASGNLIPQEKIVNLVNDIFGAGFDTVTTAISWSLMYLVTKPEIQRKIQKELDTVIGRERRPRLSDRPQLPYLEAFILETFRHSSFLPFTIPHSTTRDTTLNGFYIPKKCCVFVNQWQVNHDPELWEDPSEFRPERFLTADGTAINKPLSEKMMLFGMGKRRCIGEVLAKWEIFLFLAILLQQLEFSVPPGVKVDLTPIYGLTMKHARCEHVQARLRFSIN
Summary of the method: (§3)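 Done in duplicate with 0.03-0.2 mg/mL human liver microsomes, 1 mM NADPH and 50 mM potassium phosphate, pH 7.4. Probe substrates: 30 µM phenacetin (1A2), 7.5 µM diclofenac (2C9), 50 µM […], 10 µM dextromethorphan (2D6), and 50 µM phenacetin, 50 µM midazolam or 1.5 µM felodipine (3A4). Drug was tested at 0-1000 µM. Reactions were quenched with ice-cold acetonitrile after 7-30 min and analysed by LC/MS.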

[10] = system: Canis familiaris; experiment: Bioavailability in dog at 20 mg/kg, po; format: ADME, organism-based, Canis lupus familiaris; settings: in vivo
[11] = system: Rattus norvegicus; experiment: Effect on hematology in Sprague-Dawley rat assessed as increase in red blood cells at 600 mg/kg/day, po after 14 days; format: ADME, organism-based; parameters: route oral; settings: in vivo, 336 h
Summary of the method: (§4)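 Female Sprague-Dawley rats received vehicle or drug by oral gavage daily for 14 days, at doses of 40-1000 (mg/kg)/day across the studies. End points were moribundity or lethality, hematology (RBC, hemoglobin, hematocrit, reticulocytes), bone marrow M:E ratio and plasma AUC(0-24).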

[12] = system: Rattus norvegicus; experiment: Effect on hematology in Sprague-Dawley rat assessed as increase in hematocrit at 600 mg/kg/day, po after 14 days; format: ADME, organism-based; parameters: route oral; settings: in vivo, 336 h; summary of the method: as §4
[13] = system: Staphylococcus aureus; experiment: Antibacterial activity against […] in po dosed CD1 mouse systemic infection model assessed as mortality after 7 days; format: functional
[14] = system: Rattus norvegicus; experiment: Effect on hematology in Sprague-Dawley rat assessed as increase in hemoglobin at 600 mg/kg/day, po after 14 days; format: ADME, organism-based; parameters: route oral; settings: in vivo, 336 h; summary of the method: as §4
[15] = molecular target: Cytochrome P450 2C19 (Homo sapiens, UniProt P33261); experiment: Inhibition of human liver microsome CYP2C19; format: ADME, microsomes; summary of the method: as §3
[16] = Cmax in dog at 20 mg/kg, po; format: ADME, organism-based, Canis lupus familiaris; parameters: dose 20 mg/kg, route oral; settings: in vivo
[17] = system: Rattus norvegicus; experiment: Increase in bone marrow myeloid/erythroid ratio in Sprague-Dawley rat at 600 mg/kg/day, po after 14 days; format: ADME, organism-based; parameters: route oral; settings: in vivo, 336 h
[18] = system: Rattus norvegicus; experiment: Bioavailability in Sprague-Dawley rat at 20 mg/kg, po; format: ADME, organism-based; settings: in vivo
[19] = Clearance in mouse at 4 mg/kg, iv; format: ADME, organism-based; parameters: dose 4 mg/kg, route intravenous; settings: in vivo
[20] = system: Staphylococcus aureus; experiment: Antibacterial activity against Staphylococcus aureus UC76 in po dosed CD1 mouse systemic infection model assessed as mortality after 7 days; format: functional
[21] = AUC in mouse at 20 mg/kg, po; format: ADME, organism-based; parameters: dose 20 mg/kg, route oral; settings: plasma
[22] = molecular target: Cytochrome P450 2C9 (Homo sapiens, UniProt P11712); experiment: Inhibition of human liver microsome CYP2C9; format: ADME, microsomes; summary of the method: as §3
[23] = Volume of distribution at steady state in dog at 4 mg/kg, iv; format: ADME, organism-based, Canis lupus familiaris; parameters: dose 4 mg/kg, route intravenous; settings: in vivo, read-out: Vdss
[24] = Half life in dog at 20 mg/kg, po; format: ADME, organism-based, Canis lupus familiaris; parameters: dose 20 mg/kg, route oral; settings: in vivo
[25] = AUC (0 to 24 hrs) in Sprague-Dawley rat plasma at 600 mg/kg/day, po after 14 days; format: ADME, organism-based; parameters: dose 600 mg/kg/day, time < 24 hr, route oral; summary of the method: as §4
[26] = Cmax in mouse at 20 mg/kg, po; format: ADME, organism-based; parameters: dose 20 mg/kg, route oral; settings: in vivo
[27] = Cmax in Sprague-Dawley rat at 20 mg/kg, po; format: ADME, organism-based; parameters: dose 20 mg/kg, route oral; settings: in vivo
[28] = system: Staphylococcus aureus; experiment: Antibacterial activity against methicillin-resistant Staphylococcus aureus SA1417 in po dosed CD1 mouse systemic infection model assessed as mortality after 7 days; format: functional
[29] = system: Rattus norvegicus; experiment: Toxicity in Sprague-Dawley rat at 600 mg/kg/day, po after 14 days; format: organism-based; parameters: route oral; settings: in vivo, 336 h; summary of the method: as §4
[30] = Volume of distribution at steady state in Sprague-Dawley rat at 10 mg/kg, iv; format: ADME, organism-based; parameters: dose 10 mg/kg, route intravenous; settings: in vivo, read-out: Vdss
[31] = system: Staphylococcus; experiment: Bacteriostatic activity against Staphylococcus after 48 hrs by time kill study; format: functional, organism-based
[32] = system: Streptococcus pneumoniae; experiment: Bactericidal activity against Streptococcus pneumoniae after 48 hrs by time kill study; format: functional, organism-based
Summary of the method: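 Time-kill study: bacteria exposed continuously to drug at 2-16× the MIC and sampled over 48 h to assess eradication.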

[33] = Half life in mouse at 20 mg/kg, po; format: ADME, organism-based; parameters: dose 20 mg/kg, route oral; settings: in vivo
[34] = molecular target: Cytochrome P450 3A4 (Homo sapiens, UniProt P08684); experiment: Inhibition of human liver microsome CYP3A4; format: ADME, microsomes; summary of the method: as §3
[35] = system: Rattus norvegicus; experiment: Effect on hematology in Sprague-Dawley rat assessed as decrease in reticulocytes at 600 mg/kg/day, po after 14 days; format: ADME, organism-based; parameters: route oral; scale not given: the % may be the effect or the level left; settings: in vivo, 336 h; summary of the method: as §4
[36] = system: Enterococcus; experiment: Bacteriostatic activity against Enterococcus after 48 hrs by time kill study; format: functional, organism-based
[37] = AUC (0 to 24 hrs) in Sprague-Dawley rat plasma at 200 mg/kg/day, po after 14 days; format: ADME, organism-based; parameters: dose 200 mg/kg/day, time < 24 hr, route oral; summary of the method: as §4
[38] = system: Rattus norvegicus; experiment: AUC in Sprague-Dawley rat at 20 mg/kg, po; format: ADME, organism-based, Plasma; parameters: dose 20 mg/kg, route oral; settings: in vivo
[39] = system: Canis familiaris; experiment: AUC in dog at 20 mg/kg, po; format: ADME, organism-based, Canis lupus familiaris, Plasma; parameters: dose 20 mg/kg, route oral; settings: in vivo
[40] = Volume of distribution at steady state in mouse at 4 mg/kg, iv; format: ADME, organism-based; parameters: dose 4 mg/kg, route intravenous; settings: in vivo, read-out: Vdss
[41] = molecular target: Cytochrome P450 2D6 (Homo sapiens, UniProt P10635); experiment: Inhibition of human liver microsome CYP2D6; format: ADME, microsomes; summary of the method: as §3
[42] = system: Staphylococcus aureus; experiment: Antibacterial activity against methicillin-resistant Staphylococcus aureus SA1417 by micro-broth technology; format: functional
[43] = system: Streptococcus pyogenes; experiment: Antibacterial activity against Streptococcus pyogenes C203 by micro-broth technology; format: functional
[44] = Half life in Sprague-Dawley rat at 20 mg/kg, po; format: ADME, organism-based; parameters: dose 20 mg/kg, route oral; settings: in vivo

Cytochrome P450 2D6, sequence (P10635 whole entry): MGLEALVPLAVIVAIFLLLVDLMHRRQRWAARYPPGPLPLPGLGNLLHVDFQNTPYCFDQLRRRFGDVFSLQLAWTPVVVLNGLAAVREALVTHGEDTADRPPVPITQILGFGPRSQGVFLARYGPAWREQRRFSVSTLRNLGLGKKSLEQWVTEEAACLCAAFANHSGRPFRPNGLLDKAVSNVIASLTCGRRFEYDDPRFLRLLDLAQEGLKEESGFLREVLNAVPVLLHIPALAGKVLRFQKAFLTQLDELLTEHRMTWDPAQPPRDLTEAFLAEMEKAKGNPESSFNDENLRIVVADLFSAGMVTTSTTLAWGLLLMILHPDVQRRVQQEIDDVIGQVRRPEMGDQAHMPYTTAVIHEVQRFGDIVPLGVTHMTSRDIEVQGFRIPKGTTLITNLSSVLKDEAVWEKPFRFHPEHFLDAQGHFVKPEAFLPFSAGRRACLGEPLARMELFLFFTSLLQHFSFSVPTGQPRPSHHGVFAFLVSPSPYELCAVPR
Cytochrome P450 2C19, sequence (P33261 whole entry): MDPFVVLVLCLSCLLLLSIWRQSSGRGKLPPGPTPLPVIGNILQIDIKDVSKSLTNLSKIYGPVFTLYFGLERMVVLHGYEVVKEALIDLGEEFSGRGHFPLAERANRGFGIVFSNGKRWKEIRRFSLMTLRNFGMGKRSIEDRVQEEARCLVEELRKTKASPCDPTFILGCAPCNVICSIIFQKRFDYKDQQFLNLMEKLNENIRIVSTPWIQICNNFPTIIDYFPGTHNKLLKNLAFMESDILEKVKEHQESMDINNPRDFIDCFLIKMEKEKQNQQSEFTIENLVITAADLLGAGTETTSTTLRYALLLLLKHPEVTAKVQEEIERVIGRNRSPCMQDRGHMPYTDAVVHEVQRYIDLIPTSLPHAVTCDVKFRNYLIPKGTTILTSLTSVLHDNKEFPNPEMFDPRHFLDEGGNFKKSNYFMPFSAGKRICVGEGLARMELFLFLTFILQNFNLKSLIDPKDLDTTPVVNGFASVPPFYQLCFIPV
Cytochrome P450 2C9, sequence (P11712 whole entry): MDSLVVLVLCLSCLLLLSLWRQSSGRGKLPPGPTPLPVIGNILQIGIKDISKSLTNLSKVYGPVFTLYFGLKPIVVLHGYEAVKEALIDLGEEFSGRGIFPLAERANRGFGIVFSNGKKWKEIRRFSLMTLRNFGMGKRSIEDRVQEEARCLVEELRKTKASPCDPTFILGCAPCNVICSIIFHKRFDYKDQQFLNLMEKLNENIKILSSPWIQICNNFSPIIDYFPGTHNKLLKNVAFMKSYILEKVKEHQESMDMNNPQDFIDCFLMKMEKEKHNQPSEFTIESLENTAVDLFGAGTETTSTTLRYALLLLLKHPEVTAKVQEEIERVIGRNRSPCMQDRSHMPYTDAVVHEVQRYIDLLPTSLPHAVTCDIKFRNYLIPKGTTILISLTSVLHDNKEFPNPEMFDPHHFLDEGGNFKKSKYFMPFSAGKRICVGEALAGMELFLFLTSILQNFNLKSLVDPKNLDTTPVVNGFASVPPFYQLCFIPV
Cytochrome P450 3A4, sequence (P08684 whole entry): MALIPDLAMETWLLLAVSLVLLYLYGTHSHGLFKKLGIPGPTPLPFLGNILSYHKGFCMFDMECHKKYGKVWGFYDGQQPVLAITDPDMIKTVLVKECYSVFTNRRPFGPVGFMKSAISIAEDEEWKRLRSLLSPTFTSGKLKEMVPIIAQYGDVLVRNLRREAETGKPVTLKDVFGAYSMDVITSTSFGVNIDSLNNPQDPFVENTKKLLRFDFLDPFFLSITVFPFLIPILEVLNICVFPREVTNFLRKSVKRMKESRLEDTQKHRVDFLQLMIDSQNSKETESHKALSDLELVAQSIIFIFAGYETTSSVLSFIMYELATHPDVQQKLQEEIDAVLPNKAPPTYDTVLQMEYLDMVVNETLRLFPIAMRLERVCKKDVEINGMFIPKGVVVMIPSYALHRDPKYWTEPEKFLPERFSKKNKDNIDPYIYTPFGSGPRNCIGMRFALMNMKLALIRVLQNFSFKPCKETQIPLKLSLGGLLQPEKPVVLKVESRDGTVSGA

NC(=O)[C@H]1CN(c2ccc(C3CCOCC3)c(F)c2)C(=O)O1
MIC [1]: 2 µg/mL (≈ 6.49 µM)
IC50 [2]: 58 µM
MIC [3]: 4 µg/mL (≈ 13 µM)
MIC [4]: > 8 µg/mL
IC50 [5]: 6.1 µM
MIC [6]: 8 µg/mL (≈ 25.9 µM)
MIC [7]: > 8 µg/mL
MIC [8]: 4 µg/mL (≈ 13 µM)

NC(=O)[C@H]1CN(c2ccc([C@H]3CC[S@+]([O-])CC3)c(F)c2)C(=O)O1
IC50 [9]: > 900 µM
F [10]: 64%
Activity [11]: 8%
Activity [12]: 8%
PD50 [13]: <5 mg/kg
MIC90 [1]: 2 µg/mL (≈ 5.88 µM)
Activity [14]: 8%
IC50 [15]: > 900 µM
Cmax [16]: 17900 ng/mL
Ratio [17]: 4.5
IC50 [2]: 546 µM
F [18]: 83%
clearance [19]: 25.2 mL/min/kg
PD50 [20]: 1.25 mg/kg
AUC [21]: 48.3 µg·h/mL
MIC90 [3]: 2 µg/mL (≈ 5.88 µM)
IC50 [22]: > 900 µM
Vd [23]: 0.7 L/kg
half-life [24]: 6.2 h
MIC [4]: > 8 µg/mL
AUC at 24 h [25]: 619 µg·h/mL
Cmax [26]: 12300 ng/mL
Cmax [27]: 15900 ng/mL
PD50 [28]: 1.7 mg/kg
Activity [29]: Toxic
Vd [30]: 6.2 L/kg
IC50 [5]: 3.4 µM
Activity [31]: Active
Activity [32]: Active
half-life [33]: 1.5 h
IC50 [34]: > 900 µM
Activity [35]: 62%
Activity [36]: Active
AUC at 24 h [37]: 223 µg·h/mL
MIC90 [6]: 4 µg/mL (≈ 11.8 µM)
AUC [38]: 109 µg·h/mL
AUC [39]: 76.2 µg·h/mL
Vd [40]: 3.3 L/kg
IC50 [41]: > 900 µM
MIC [7]: > 8 µg/mL
MIC90 [8]: 4 µg/mL (≈ 11.8 µM)
MIC [42]: 4 µg/mL (≈ 11.8 µM)
MIC [43]: 4 µg/mL (≈ 11.8 µM)
half-life [44]: 5.8 h

NC(=O)[C@H]1CN(c2cc(F)c(N3CCOCC3)c(F)c2)C(=O)O1
MIC90 [1]: 4 µg/mL (≈ 12.2 µM)
IC50 [2]: 63 µM
PD50 [20]: 6.7 mg/kg
MIC90 [3]: 4 µg/mL (≈ 12.2 µM)
MIC [4]: > 8 µg/mL
IC50 [5]: 17 µM
MIC90 [6]: 8 µg/mL (≈ 24.4 µM)
MIC [7]: > 8 µg/mL
MIC90 [8]: 8 µg/mL (≈ 24.4 µM)
